Test results from PMC8694313 (RSC Advances, 2021).
In brackets after ≈: the same amount, converted by molar mass.

How the values were obtained:
Pseudomonas aeruginosa = test: In vitro antibacterial MIC determination; type: cell-based
Method in brief: (§1)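 Bacteria grown on nutrient agar, subcultured to log phase in nutrient broth, then diluted in sterile saline to about 10^5–10^6 CFU mL−1. Test compounds diluted in acetone, DMSO or diethyl ether (ether preferred). Saturated disks placed on spread-plated inoculum and incubated at 37 °C for 24 h. MIC determined across different compound concentrations, with streptomycin as standard.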

Rhizopus arrhizus = test: In vitro antifungal MIC, poison plate technique; type: cell-based
RAW 264.7 cells [1] = test: Nitrite; type: cell-based, murine; conditions: RAW 264.7, 100 μM and 200 μM pre-treatment; Fig. 5
Method in brief: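 RAW 264.7 cells (1 × 10^6) seeded in flasks and left to adhere overnight. Pretreated 1 h with test compound (100 or 200 μM), then 100 μM LPS for 24 h at 37 °C, 5% CO2. Supernatant mixed with an equal volume of Griess reagent (0.1% naphthylethylenediamine and 1% sulfanilamide, 1:1, in 5% phosphoric acid) for 10 min in the dark at room temperature; A540 read. Nitrite quantified from a NaNO2 standard curve (0.1–6.25 μM), expressed as μmol NO2−/mg protein. Triplicates.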

Escherichia coli = test: In vitro antibacterial MIC determination; type: cell-based
Method in brief: as §1

Aspergillus niger = test: In vitro antifungal MIC, poison plate technique; type: cell-based
Aspergillus flavus = test: In vitro antifungal MIC, poison plate technique; type: cell-based
COX-1 = molecular target: T1, COX-1 (Ovis aries, UniProt P05979); test: Colorimetric COX; type: biochemical, ovine; conditions: read-out: % inhibition of COX, COX-1
T1 sequence (P05979 25-600): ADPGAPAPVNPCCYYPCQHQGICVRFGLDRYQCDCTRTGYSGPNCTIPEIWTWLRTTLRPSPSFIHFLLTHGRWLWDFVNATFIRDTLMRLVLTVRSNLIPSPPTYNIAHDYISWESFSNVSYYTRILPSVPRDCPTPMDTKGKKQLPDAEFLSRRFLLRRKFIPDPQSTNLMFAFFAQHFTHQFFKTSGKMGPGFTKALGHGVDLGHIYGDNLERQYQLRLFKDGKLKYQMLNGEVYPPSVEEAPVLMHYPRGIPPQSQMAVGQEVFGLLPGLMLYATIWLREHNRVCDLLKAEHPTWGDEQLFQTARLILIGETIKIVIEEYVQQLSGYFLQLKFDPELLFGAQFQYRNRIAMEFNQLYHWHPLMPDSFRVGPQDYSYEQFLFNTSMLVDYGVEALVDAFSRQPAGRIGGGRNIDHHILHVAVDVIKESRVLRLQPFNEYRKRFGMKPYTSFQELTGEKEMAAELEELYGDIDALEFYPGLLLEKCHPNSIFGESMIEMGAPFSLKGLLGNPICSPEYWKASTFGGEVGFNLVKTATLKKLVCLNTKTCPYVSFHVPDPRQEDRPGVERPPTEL

[2] = test system: carrageenan-induced paw edema; test: Carrageenan induced hind paw edema assay; type: in vivo; conditions: rat, 100 mg kg^−1 p.o., mean ± SEM
Method in brief: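 Rats, six per group, acclimatized one week (25 ± 2 °C, 12 h light/dark, standard pellets, water ad libitum). […] Paw volume measured by plethysmometer displacement to the lateral malleolus at 1, 3 and 6 h. Mean ± SEM.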

Bacillus subtillis = test: In vitro antibacterial MIC determination; type: cell-based
Method in brief: as §1

COX-2 = molecular target: T2, COX-2 (Ovis aries, UniProt P79208); test: Colorimetric COX; type: biochemical, ovine; conditions: read-out: % inhibition of COX, COX-2
T2 sequence (P79208 17-603): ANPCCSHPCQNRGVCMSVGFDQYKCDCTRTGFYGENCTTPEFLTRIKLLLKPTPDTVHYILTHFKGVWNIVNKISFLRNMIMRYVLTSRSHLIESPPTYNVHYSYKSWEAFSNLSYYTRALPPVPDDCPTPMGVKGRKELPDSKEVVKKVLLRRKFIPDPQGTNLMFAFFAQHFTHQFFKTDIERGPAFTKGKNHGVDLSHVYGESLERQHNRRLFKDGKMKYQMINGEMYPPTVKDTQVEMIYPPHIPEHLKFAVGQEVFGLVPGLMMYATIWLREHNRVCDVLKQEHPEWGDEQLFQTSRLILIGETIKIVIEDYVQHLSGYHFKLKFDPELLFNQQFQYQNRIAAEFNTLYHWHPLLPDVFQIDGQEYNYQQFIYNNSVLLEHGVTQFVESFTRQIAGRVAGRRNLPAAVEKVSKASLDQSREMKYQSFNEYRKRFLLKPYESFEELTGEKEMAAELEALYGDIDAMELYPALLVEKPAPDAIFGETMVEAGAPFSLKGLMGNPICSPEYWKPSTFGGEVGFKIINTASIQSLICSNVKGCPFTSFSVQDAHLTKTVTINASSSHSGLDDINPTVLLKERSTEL

RAW 264.7 cells [3] = test: MTT assay, LPS-induced inflammation in RAW 264.7; type: cell-based, murine; conditions: RAW 264.7, pre-treatment 100 μM and 200 μM, then LPS; Fig. 4
Method in brief: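 Mouse RAW 264.7 macrophages kept in high-glucose DMEM with 10% heat-inactivated FBS and 1% penicillin–streptomycin at 37 °C, 5% CO2. Cells seeded at 5 × 10^5 cells per mL, pretreated 1 h with test compound (100 or 200 μM), then stimulated with […] for 24 h. Medium replaced; 0.5 mg mL−1 MTT for 3 h; formazan dissolved in DMSO; OD read at 540 nm. Percent inflammation derived by subtracting percent viability relative to control.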

Staphylococcus aureus = test: In vitro antibacterial MIC determination; type: cell-based
Method in brief: as §1

[4] = test system: cotton pellet induced granuloma; test: Cotton pellets induced granuloma assay; type: in vivo; conditions: rat, 100 mg kg^−1 p.o. for 8 d, mean ± SEM
Method in brief: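 Two sterile 10 mg cotton pellets implanted ventrally in rats, six per group. […] On day 9 rats were killed under excess ether. Pellets were freed of tissue and weighed wet, then dried at 55 °C for 6 h or to constant weight. Granuloma equals dry weight minus cotton weight. Mean ± SEM.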

SMILES | MIC (Pseudomonas aeruginosa) | MIC (Rhizopus arrhizus) | inhibition of LPS-induced NO production (RAW 264.7 cells [1]) | MIC (Escherichia coli) | MIC (Aspergillus niger) | MIC (Aspergillus flavus) | inhibition at 100 µM (COX-1) | inhibition at 200 µM (COX-1) | Paw volume ([2]; 1 h after carrageenan) | Paw volume ([2]; 3 h after carrageenan) | Paw volume ([2]; 6 h after carrageenan) | MIC (Bacillus subtillis) | inhibition at 100 µM (COX-2) | inhibition at 200 µM (COX-2) | anti-inflammatory activity against LPS induced cell death / inflammation (MTT) (RAW 264.7 cells [3]) | MIC (Staphylococcus aureus) | Weight, Dry (cotton pellet) [4] | Weight, Wet (cotton pellet) [4]
COC(=O)NC[C@@H](O)[C@@H]1CCc2cc(F)ccc2O1 [Compound 9a, Methyl ((R)-2-((S)-6-fluorochroman-2-yl)-2-hydroxyethyl)carbamate] | 19.5 ± 1.25 µg/mL (≈ 72.3 µM) | 14.2 ± 0.69 µg/mL (≈ 52.7 µM) | strong inhibition | 21.7 ± 1.06 µg/mL (≈ 80.6 µM) | 11.2 ± 1.08 µg/mL (≈ 41.6 µM) | 12.7 ± 0.8 µg/mL (≈ 47 µM) | 50.66 ± 0.33% | 75.33 ± 0.14% | 0.72 ± 0.72 mL | 1.06 ± 0.52 mL | 1.56 ± 0.33 mL | 20.5 ± 0.76 µg/mL (≈ 76.1 µM) | 18.1 ± 0.88% | 52.42 ± 0.21% | strong anti-inflammatory activity | 16.6 ± 0.35 µg/mL (≈ 61.5 µM) | – | –
CC(C)COC(=O)NC[C@@H](O)[C@@H]1CCc2cc(F)ccc2O1 [Compound 9c, Isobutyl ((R)-2-((S)-6-fluorochroman-2-yl)-2-hydroxyethyl)carbamate] | 28.8 ± 0.6 µg/mL (≈ 92.5 µM) | 25.6 ± 0.48 µg/mL (≈ 82.1 µM) | – | 22.7 ± 0.26 µg/mL (≈ 73 µM) | 19.3 ± 0.47 µg/mL (≈ 62.1 µM) | 19.8 ± 0.37 µg/mL (≈ 63.6 µM) | 39.6 ± 0.08% | 51.64 ± 0.32% | – | – | – | 26.1 ± 0.3 µg/mL (≈ 83.8 µM) | 24.3 ± 0.2% | 41.66 ± 0.23% | – | 19 ± 1.08 µg/mL (≈ 61.2 µM) | – | –
O=S(=O)(NC[C@@H](O)[C@@H]1CCc2cc(F)ccc2O1)c1ccc(F)cc1 [Compound 8a, N-((R)-2-((S)-6-Fluorochroman-2-yl)-2-hydroxyethyl)-4-fluorobenzenesulfonamide] | 31.9 ± 1.04 µg/mL (≈ 86.3 µM) | 22.8 ± 0.54 µg/mL (≈ 61.7 µM) | – | 30.1 ± 0.72 µg/mL (≈ 81.6 µM) | 22.3 ± 0.27 µg/mL (≈ 60.4 µM) | 23.1 ± 0.25 µg/mL (≈ 62.4 µM) | 37.3 ± 0.32% | 45.5 ± 0.77% | – | – | – | 31.6 ± 1.03 µg/mL (≈ 85.5 µM) | 23.5 ± 0.55% | 38.64 ± 0.33% | – | 21.9 ± 0.33 µg/mL (≈ 59.2 µM) | – | –
O=S(=O)(NC[C@@H](O)[C@@H]1CCc2cc(F)ccc2O1)c1ccc(Br)cc1 [Compound 8b, 4-Bromo-N-((R)-2-((S)-6-fluorochroman-2-yl)-2-hydroxyethyl)benzenesulfonamide] | 22.4 ± 0.4 µg/mL (≈ 52.1 µM) | 20.2 ± 0.65 µg/mL (≈ 47 µM) | strong inhibition | 12.7 ± 0.87 µg/mL (≈ 29.5 µM) | 20.4 ± 0.87 µg/mL (≈ 47.4 µM) | 17.81 ± 0.16 µg/mL (≈ 41.4 µM) | 46.1 ± 0.22% | 68.78 ± 0.43% | 0.52 ± 0.18 mL | 0.80 ± 0.38 mL | 1.06 ± 0.27 mL | 15.08 ± 0.08 µg/mL (≈ 35 µM) | 34.4 ± 0.66% | 60.04 ± 0.24% | strong anti-inflammatory activity | 17.9 ± 0.61 µg/mL (≈ 41.6 µM) | 84.10 ± 1.67 mg | 182.50 ± 1.77 mg
[H]/N=C(/N)N[C@H]1[C@H](O)[C@@H](O)[C@H](O[C@@H]2O[C@@H](C)[C@](O)(C=O)[C@H]2O[C@@H]2O[C@@H](CO)[C@H](O)[C@@H](O)[C@@H]2NC)[C@@H](N/C(N)=N\[H])[C@@H]1O [Streptomycin, reference compound] | 28.2 ± 0.8 µg/mL (≈ 48.5 µM) | – | – | 26.4 ± 1.12 µg/mL (≈ 45.4 µM) | – | – | – | – | – | – | – | 25.4 ± 0.48 µg/mL (≈ 43.7 µM) | – | – | – | 18.6 ± 1.07 µg/mL (≈ 32.1 µM) | – | –
